This is an account of results in ChEMBL document CHEMBL4680077, “Differentiation of skeletal osteogenic progenitor cells to osteoblasts with 3,4-diarylbenzopyran based amide derivatives: Novel osteogenic agents” (Eur J Med Chem, 2016).

Data set [1] in a line: Acute toxicity in Swiss albino mouse assessed as relative brain weight at 50 mg/kg, po measured after 7 days (reference value: 1.63 +/- 0.13 %). The note with it: in vivo, 168 h, time 7 day. In kind it is organism-based.
Data set [2] is described as follows: Acute toxicity in Swiss albino mouse assessed as neutrophil count at 300 mg/kg, po measured after 7 days (reference value: 41.50 +/- 4.08 %). It is filed as organism-based. The note with it: in vivo, 168 h, time 7 day.
Data set [3] in a line: Acute toxicity in Swiss albino mouse assessed as lymphocyte count at 300 mg/kg, po measured after 7 days (reference value: 37.97 +/- 1.80 %). It is filed as organism-based. The settings on record: in vivo, 168 h, time 7 day.
The nature of data set [4]: Acute toxicity in Swiss albino mouse assessed as relative liver weight at 300 mg/kg, po measured after 7 days (reference value: 6.81 +/- 2.14 %). In kind it is organism-based. The note with it: in vivo, 168 h, time 7 day.
Data set [5] is described as follows: Acute toxicity in Swiss albino mouse assessed as absolute ovary weight at 5 mg/kg, po measured after 7 days (reference value: 0.04+/- 0.02 g). In kind it is organism-based. The settings on record: in vivo, 168 h, time 7 day.
The nature of data set [6]: Acute toxicity in Swiss albino mouse assessed as malondialdehyde level at 5 mg/kg, po measured after 7 days (reference value: 0.14 +/- 0.01 nM/mg). In kind it is organism-based. The note with it: in vivo, 168 h, time 7 day.
The test system of a further data set is Calvarial osteoblast. Kind of data set: Induction of osteoblast differentiation in mouse calvarial osteoblast assessed as increase in RUNX-2 mRNA expression at 1 pM incubated for 24 hrs by qPCR analysis. It is filed as functional, cell-based. Summed up:
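Calvarial osteoblasts were treated at 1 pM for 24 and 48 h. Total RNA was extracted with TRIzol, and cDNA was made from 2 µg RNA. qPCR ran 40 cycles for BMP-2, RUNX-2, OCN and collagen type 1, with normalization to GAPDH. Mean ± SEM of three independent experiments.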
A general note: Real-time PCR tracks product formation cycle by cycle.

Data set [7] is described as follows: Acute toxicity in Swiss albino mouse assessed as tissue protein level at 5 mg/kg, po measured after 7 days (reference value: 0.029 +/- 0.004 mg/ml). In kind it is organism-based. The note with it: in vivo, 168 h, time 7 day.
A short description of data set [8]: Acute toxicity in Swiss albino mouse assessed as relative liver weight at 50 mg/kg, po measured after 7 days (reference value: 6.81 +/- 2.14 %). In kind it is organism-based. The note with it: in vivo, 168 h, time 7 day.
Data set [9] is described as follows: Acute toxicity in Swiss albino mouse assessed as basophil count at 50 mg/kg, po measured after 7 days (reference value: 1.50 +/- 0.29 %). It is filed as organism-based. The note with it: in vivo, 168 h, time 7 day.
Data set [10] can be described thus: Acute toxicity in Swiss albino mouse assessed as absolute brain weight at 1000 mg/kg, po measured after 7 days (reference value: 0.37 +/- 0.02 g). It is filed as organism-based. The note with it: in vivo, 168 h, time 7 day.
Data set [11] can be described thus: Acute toxicity in Swiss albino mouse assessed as relative spleen weight at 1000 mg/kg, po measured after 7 days (reference value: 0.73 +/- 0.14 %). It is filed as organism-based. The settings on record: in vivo, 168 h, time 7 day.
The nature of data set [12]: Acute toxicity in Swiss albino mouse assessed as relative brain weight at 5 mg/kg, po measured after 7 days (reference value: 1.63 +/- 0.13 %). In kind it is organism-based. The settings on record: in vivo, 168 h, time 7 day.
A short description of data set [13]: Acute toxicity in Swiss albino mouse assessed as haemoglobin level at 50 mg/kg, po measured after 7 days (reference value: 10.86 +/- 0.87 g/dL). In kind it is organism-based. The note with it: in vivo, 168 h, time 7 day.
The nature of data set [14]: Acute toxicity in Swiss albino mouse assessed as relative uterus weight at 50 mg/kg, po measured after 7 days (reference value: 1.63 +/- 0.71 %). It is filed as organism-based. The settings on record: in vivo, 168 h, time 7 day.
A further data set deals with Mus musculus. Kind of data set: In vivo osteogenic activity in ovariectomized BALB/c mouse assessed as decrease in serum CTx at 1 to 10 mg/kg, po via gavage administered for 30 days. In kind it is functional, organism-based. The note with it: dose 1-10 mg/kg, time 30.0 day. Summed up:
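Eight-week-old female balb/c mice were ovariectomized and dosed once daily by oral gavage at 1 or 10 mg kg-1 in vehicle (gum acacia in water) for 30 days; sham and Ovx vehicle groups served as controls. Serum CTx and osteocalcin were assayed in duplicate. n = 10 per group; mean ± SEM.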

Data set [15] in a line: Acute toxicity in Swiss albino mouse assessed as SGPT level at 50 mg/kg, po measured after 7 days (reference value: 14.04 +/- 1.45 U/L). In kind it is organism-based. The settings on record: in vivo, 168 h, time 7 day.
Data set [16] in a line: Acute toxicity in Swiss albino mouse assessed as serum protein level at 50 mg/kg, po measured after 7 days (reference value: 0.66 +/- 0.01 mg/ml). In kind it is organism-based. The note with it: in vivo, 168 h, time 7 day.
Data set [17] can be described thus: Acute toxicity in Swiss albino mouse assessed as absolute kidney weight at 1000 mg/kg, po measured after 7 days (reference value: 0.29 +/- 0.02 g). The note with it: in vivo, 168 h, time 7 day. It is filed as organism-based.

Active and inactive are the calls of the source. The rule behind the calls is not given here.

Take `CCCCN(C)C(=O)CCCCOc1ccc([C@H]2c3ccc(OC)cc3OC(C)(C)[C@@H]2c2ccccc2)cc1`: the Activity in data set [1] stood at 1.54%; in [2], 41.54%; in data set [3] it was 42.9%; in data set [4], 4.84%; in [5], 0.07 g; in data set [6], 0.14 nM/mg. The Activity in data set [7] was found to be 0.035 mg/mL; in data set [8], 5.17%; in data set [9], 0.5%; in [10], 0.33 g; in [11], 0.5%; in data set [12], 1.46%. Moreover, the Activity in [13] was found to be 13.14 g/dL; in data set [14], 1.17%; in data set [15], 17.18 U/L; in [16], 0.74 mg/mL; in data set [17], 0.29 g. In addition, the outcome in the data set on Calvarial osteoblast and with Mus musculus was Active.
